Reference: ChEMBL document CHEMBL1128745 (J Med Chem, 1995)

How the values were obtained:
[1] = target: T1, Angiotensin II receptor (Rattus norvegicus) (UniProt P29089+P25095+P35351); assay: Ratio of IC50 at Angiotensin II type 1 and angiotensin II type 2 receptors; format: protein assay
Outline: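 AT2 IC50 divided by AT1 IC50. Both come from [125I][Sar1,Ile8]Ang II displacement on rat adrenal membrane homogenates, with 10^-6 M losartan (AT2) or 10^-6 M PD123177 (AT1) present. Each was run in duplicate.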

[2] = target: T2, Type-2 angiotensin II receptor (Rattus norvegicus, UniProt P35351); assay: Inhibition of [125I]-[Sar1,Ile8]Ang II binding at rat angiotensin II (type 2) receptor.
T2 sequence (P35351 whole entry): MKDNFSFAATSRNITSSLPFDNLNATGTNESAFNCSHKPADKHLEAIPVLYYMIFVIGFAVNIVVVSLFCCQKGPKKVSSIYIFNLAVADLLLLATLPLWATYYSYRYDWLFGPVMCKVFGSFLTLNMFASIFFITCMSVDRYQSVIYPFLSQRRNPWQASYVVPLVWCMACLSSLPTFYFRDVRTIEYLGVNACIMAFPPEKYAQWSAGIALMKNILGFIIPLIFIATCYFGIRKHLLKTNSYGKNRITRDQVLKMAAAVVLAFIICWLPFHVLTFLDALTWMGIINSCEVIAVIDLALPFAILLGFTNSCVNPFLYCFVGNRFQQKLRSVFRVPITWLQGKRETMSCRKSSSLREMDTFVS
Outline: (§1)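 AT2 binding uses rat isolated adrenal membrane homogenates with 10^-6 M losartan present. [125I][Sar1,Ile8]Ang II is the radioligand, and IC50 is 50% displacement of total specifically bound label. Duplicate determinations include DuP 753 and saralasin as internal standards. Intraassay variability 5%, interassay 20%.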

[3] = target: T3, Angiotensin II receptor (AT-1) type-1 (Rattus norvegicus, UniProt P29089+P25095); assay: Inhibition of [125I]-[Sar1,Ile8]Ang II binding at rat angiotensin II (type 1) receptor.; format: protein assay
T3 sequence (P29089 whole entry): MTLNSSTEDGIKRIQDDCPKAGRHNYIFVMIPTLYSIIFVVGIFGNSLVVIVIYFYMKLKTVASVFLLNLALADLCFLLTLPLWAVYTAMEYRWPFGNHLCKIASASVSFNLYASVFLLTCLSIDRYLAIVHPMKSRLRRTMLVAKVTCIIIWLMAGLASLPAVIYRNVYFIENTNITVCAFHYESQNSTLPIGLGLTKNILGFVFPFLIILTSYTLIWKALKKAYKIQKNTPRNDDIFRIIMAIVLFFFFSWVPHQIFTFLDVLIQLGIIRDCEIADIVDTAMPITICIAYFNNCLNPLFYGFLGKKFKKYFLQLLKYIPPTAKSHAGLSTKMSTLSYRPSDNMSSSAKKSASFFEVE
T3 sequence (P25095 whole entry): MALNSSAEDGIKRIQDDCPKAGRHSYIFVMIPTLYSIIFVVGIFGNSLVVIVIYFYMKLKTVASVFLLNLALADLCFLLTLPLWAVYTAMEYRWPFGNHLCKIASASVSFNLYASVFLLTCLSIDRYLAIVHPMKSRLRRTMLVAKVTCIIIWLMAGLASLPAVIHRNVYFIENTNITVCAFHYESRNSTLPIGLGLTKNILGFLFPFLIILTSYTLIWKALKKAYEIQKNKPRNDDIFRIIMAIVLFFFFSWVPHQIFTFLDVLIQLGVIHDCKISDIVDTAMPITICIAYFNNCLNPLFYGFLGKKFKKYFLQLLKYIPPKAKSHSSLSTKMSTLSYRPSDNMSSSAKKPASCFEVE
Outline: (§2)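 Rat isolated adrenal membrane homogenates with 10^-6 M PD123177 present to isolate the AT1 site. Radioligand is [125I][Sar1,Ile8]Ang II. IC50 is the concentration giving 50% displacement of total specifically bound radioligand. Run in duplicate against DuP 753 and saralasin as internal standards. Intraassay variability 5%, interassay 20%.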

Rattus norvegicus = assay: Effective dose to lower blood pressure by 30 mmHg in renal hypertensive rats on peroral administration.; format: functional; settings: po
Outline: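 Conscious renal artery-ligated hypertensive rats were dosed orally; vehicle was 0.05 mg/mL Na2CO3 in 0.5% methocel. Mean arterial pressure was monitored, n=6-9 per group. ED30 is the dose that lowers blood pressure by 30 mmHg.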

[4] = target: T3, Angiotensin II receptor (AT-1) type-1; assay: Inhibitory concentration against Angiotensin II receptor type 1 with [125I]-[Sar1,Ile8]Ang II; format: protein assay; outline: as §2
[5] = target: T1, Angiotensin II receptor (Rattus norvegicus); assay: Relative inhibition of angiotensin II type 2 and angiotension II type 1 receptors in modified assay; format: protein assay
Outline: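 Rat adrenal membrane homogenates with [125I][Sar1,Ile8]Ang II as radioligand. AT1 sites were measured with 10^-6 M PD123177 present and AT2 sites with 10^-6 M losartan present. IC50 is the concentration giving 50% displacement of specifically bound radioligand, run in duplicate against DuP 753 and saralasin standards. Intra-assay variability was 5% and inter-assay 20%. The value is the AT2 IC50 divided by the AT1 IC50.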

[6] = target: T2, Type-2 angiotensin II receptor; assay: Inhibitory concentration against Angiotensin II receptor type 2 with [125I]-[Sar1,Ile8]Ang II; outline: as §1
[7] = target: T1, Angiotensin II receptor (Rattus norvegicus); assay: Relative inhibition of angiotensin II receptor types 1 and 2; format: protein assay

Structure (SMILES) | IC50 ratio [1] | IC50 [2] | IC50 [3] | IC50 [4] | IC50 ratio [5] | IC50 [6] | IC50 ratio [7] | ED30 (Rattus norvegicus)
CCCCOC(=O)NS(=O)(=O)c1ccccc1-c1ccc(Cn2c(CCC)nc(CC)c2C(=O)CCN(CCCC)C(=O)c2ccccc2)c(F)c1 | 33 | 10 nM | 0.3 nM | – | – | – | – | –
CCCc1nc(CC)c(C(=O)CCN(C(C)=O)c2cccnc2)n1Cc1ccc(-c2ccccc2S(=O)(=O)NC(=O)OCCC(C)C)cc1F | 7.5 | 3 nM | 0.4 nM | – | – | – | – | –
CCCCOC(=O)NS(=O)(=O)c1ccccc1-c1ccc(Cn2c(CCC)nc(CC)c2C(C)=O)c(F)c1 | 1 | 1 nM | 1 nM | 0.09 nM | 111 | 10 nM | – | –
CCCCOC(=O)NS(=O)(=O)c1ccccc1-c1ccc(Cn2c(CCC)nc(CC)c2C(=O)OC)c(Cl)c1 | 231 | – | 3 nM | 0.16 nM | – | 37 nM | 2.3 | –
CCCC(=O)N(CCC(=O)c1c(CC)nc(CCC)n1Cc1ccc(-c2ccccc2S(=O)(=O)NC(=O)OCCC(C)C)cc1F)c1cccnc1 | 0.78 | 0.25 nM | 0.32 nM | – | – | – | – | 0.27 mg/kg
CCCc1nc(CC)c(C(=O)OC)n1Cc1ccc(-c2ccccc2S(=O)(=O)NC(=O)OCCC(C)C)cc1F | – | 3 nM | 1 nM | 0.1 nM | – | 40 nM | 3 | –
CCCc1nc(CC)c(C(=O)CCN(C(=O)c2cccnc2)c2cccnc2)n1Cc1ccc(-c2ccccc2S(=O)(=O)NC(=O)OCCC(C)C)cc1F | 0.44 | 0.22 nM | 0.5 nM | – | – | – | – | 0.26 mg/kg
CCCc1nc(CC)c(C(=O)CCN(C(=O)CC)c2cccnc2)n1Cc1ccc(-c2ccccc2S(=O)(=O)NC(=O)OCCC(C)C)cc1F | 1.09 | 0.49 nM | 0.45 nM | – | – | – | – | 0.26 mg/kg
CCCc1nc(CC)c(C(=O)CCN(C(=O)C(C)C)c2cccnc2)n1Cc1ccc(-c2ccccc2S(=O)(=O)NC(=O)OCCC(C)C)cc1F | 3.3 | 1 nM | 0.3 nM | – | – | – | – | –
CCCC(=O)N(CCC(=O)c1c(CC)nc(CCC)n1Cc1ccc(-c2ccccc2S(=O)(=O)NC(=O)OCCC(C)C)cc1)c1cccnc1 | 2.5 | 1 nM | 0.4 nM | – | – | – | – | –
CCCc1nc(CC)c(C(=O)CCN(C(=O)c2cccnc2)c2cccnc2)n1Cc1ccc(-c2ccccc2S(=O)(=O)NC(=O)OCCC(C)C)cc1 | 3.3 | 1 nM | 0.3 nM | – | – | – | – | –
CCCc1nc(CC)c(C(=O)CCN(C(=O)c2ccncc2)c2cccnc2)n1Cc1ccc(-c2ccccc2S(=O)(=O)NC(=O)OCCC(C)C)cc1F | 1.4 | 1 nM | 0.7 nM | – | – | – | – | 0.4 mg/kg

Continued, in another order:

IC50 ratio [1] | IC50 [2] | IC50 [3] | IC50 [4] | IC50 ratio [5] | IC50 [6] | IC50 ratio [7] | Structure (SMILES) | ED30 (Rattus norvegicus)
0.25 | 0.1 nM | 0.4 nM | – | – | – | – | CCCc1nc(CC)c(C(=O)CCN(C(=O)c2ccncc2)c2ccccc2)n1Cc1ccc(-c2ccccc2S(=O)(=O)NC(=O)OCCC(C)C)cc1F | < 3 mg/kg
0.31 | 0.16 nM | 0.52 nM | – | – | – | – | CCCc1nc(CC)c(C(=O)CCN(C(=O)c2cccnc2)c2ccccn2)n1Cc1ccc(-c2ccccc2S(=O)(=O)NC(=O)OCCC(C)C)cc1F | 0.9 mg/kg
0.7 | 0.18 nM | 0.25 nM | – | – | – | – | CCCCOC(=O)NS(=O)(=O)c1ccccc1-c1ccc(Cn2c(CCC)nc(CC)c2C(=O)CCN(C(=O)c2ccccc2)c2ccccc2)c(F)c1 | 1.57 mg/kg
– | 0.06 nM | 0.1 nM | – | – | – | – | CCCc1nc(CC)c(C(=O)CCN(C(=O)c2ccccc2)c2ccccc2)n1Cc1ccc(-c2ccccc2S(=O)(=O)NC(=O)OCCC(C)C)cc1F | –
0.75 | 0.15 nM | 0.2 nM | – | – | – | – | CCCCOC(=O)NS(=O)(=O)c1ccccc1-c1ccc(Cn2c(CCC)nc(CC)c2C(=O)CCN(C(=O)CCC)c2ccccc2)c(F)c1 | 1.5 mg/kg
